Source: PubChem (several laboratories)
Compounds with a hit are over-represented: about 2.3% of the library has one in this group of screens.
JNK3 blocker: inhibitors of human JNK3 kinase. actives 0.61% (n = 60,000). inhibition, % at 8 µM. P53779. purified JNK3 kinase activity, HTS; in the data active = inhibition above about 17%;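 also: 0% = DMSO and 100% = reference inhibitor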
SF1 activator: SF-1 (human) activation; Q13285; CHO-K1 Gal4-SF-1 LBD luciferase reporter; % increase over DMSO SF-1-specific signal; activation, % at 10 µM; actives 1.9% (n = 65,000); AID 522;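 active = activation above the mean activation of all tested compounds plus 3 SD, cut at about 50% in these data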
Target sequence (Q13285 whole entry, looked up, the tested form may be a part): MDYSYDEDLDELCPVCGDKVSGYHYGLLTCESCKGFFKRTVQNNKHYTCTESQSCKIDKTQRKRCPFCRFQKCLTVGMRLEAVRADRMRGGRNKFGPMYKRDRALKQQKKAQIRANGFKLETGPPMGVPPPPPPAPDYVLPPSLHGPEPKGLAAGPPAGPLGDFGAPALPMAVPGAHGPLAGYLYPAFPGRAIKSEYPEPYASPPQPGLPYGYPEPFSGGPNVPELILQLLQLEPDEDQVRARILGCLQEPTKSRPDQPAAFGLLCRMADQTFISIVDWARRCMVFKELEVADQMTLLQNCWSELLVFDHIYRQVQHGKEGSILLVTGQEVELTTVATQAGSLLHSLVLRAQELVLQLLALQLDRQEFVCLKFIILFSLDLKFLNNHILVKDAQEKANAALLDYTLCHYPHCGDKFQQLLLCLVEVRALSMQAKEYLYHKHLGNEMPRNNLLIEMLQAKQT
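Test system: CHO-K1 cells co-transfected with Gal4 DBD–human SF-1 LBD, 5xGal4 luciferase reporter. Quantity: 4,000 cells per well. Compound: 10 µM only. Incubation: compound added 1 h post-seeding, 20 h exposure at 37 °C, 5% CO2. Detection: SteadyLite luciferase luminescence. Replication: one test per compound.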
RORA act: RORA (human) activation; actives 1.5% (n = 65,000); CHO-K1 Gal4-RORA LBD luciferase reporter, luminescence; percent increase over mock-subtracted basal signal; activation, % at 10 µM; P35398; AID 560;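 active = activation above the mean of all tested compounds plus 3 SD, cut at about 49% in these data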;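 also: 0% = DMSO-treated RORA cells and 100% = added signal equal to DMSO minus mock-transfected cells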
MT1-MMP txn act: MT1-MMP promoter transcription activation; activation factor at 10 µM; AID 750; actives 0.16% (n = 86,000); HT1080 MT1-MMP promoter luciferase reporter, luminescence, overnight; active compounds read high;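 active = activation factor of at least 2 for MT1-MMP transcription at 10 µM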
The depositor's hits bear a star; nt = no result given.

SMILES	JNK3 blocker	SF1 activator	RORA act	MT1-MMP txn act
Clc1ccc(OCc2nc(-c3ccncc3)no2)c(Cl)c1	5	86*	48	0.7
O=C(COc1ccc(Cl)cc1)Nc1ccc(Cl)cn1	-1	-2	13	1.3
C/C(N)=C(/C#N)C(=O)CSc1nnc(Nc2cccc(C)c2C)s1	2	58*	11	1.6
CC(=O)Nc1ccc(-c2nc3c(C)cccc3[nH]2)cc1	4	99*	-4	1.2
O=C(CCCCCn1c(SCc2ccncc2)nc2ccccc2c1=O)NCc1ccco1	18*	8	-9	0.9
CC(C)CC(=O)Nc1ccc2oc(-c3cccnc3)nc2c1	5	32	46	1.5
CCOc1cc(S(=O)(=O)N2CCC(C(N)=O)CC2)ccc1F	nt	nt	nt	1.1
Cc1ncoc1C(=O)Nc1cccc(Cl)c1	0	46	33	1.6
CC1CCN(c2c(NCc3ccc(C(=O)N4c5ccccc5CC4C)cc3)c(=O)c2=O)CC1 (stereo not drawn)	-4	-4	18	nt
O=c1[nH]c(Cn2nnc(-c3ccccc3)n2)nc2scc(-c3ccccc3)c12	-6	-5	-31	1
O=C(COc1ccccc1Cl)Nc1ccc(Cl)cn1	8	74*	62*	1.5
COc1ccc(C(=O)NC(C)c2nc3ccccc3[nH]2)cc1OC (stereo not drawn)	nt	-18	-12	1
CCOc1ccc(OCC)c(NC(=O)CSc2nc3c(c(=O)n(C)c(=O)n3C)n2C(C)C)c1	5	101*	17	1.1
CCOC(=O)c1c(N)n[nH]c1-c1ccc(OC)cc1	18*	1	-2	1
CCOC(=O)c1[nH]c(C)c(C(=O)Nc2ccc3c(c2)OCCO3)c1C	6	1	39	1.3
COc1ccc2c(c1OC)C(=O)N(c1cccc(C(F)(F)F)c1)C2	4	59*	30	1.7
COc1cccc(NC(=O)CCN2CCC(C(N)=O)CC2)c1	-4	-7	-8	1.3
CC(=O)Nc1nc(COc2ccc3ccccc3c2)cs1	nt	nt	nt	1.5
O=C1c2ccccc2C(=O)N1CCN1CCc2ccccc21	2	52*	37	1.6
Nc1nonc1-c1noc(N2CCCCC2)n1	2	54*	26	1.4
O=C(CSc1ncnc2c1oc1ccccc12)c1cccs1	12	71*	40	1.6
COc1ccc(Cc2nc(-c3ccccn3)no2)cc1	nt	nt	nt	1.6
Cc1nc2ccc(NC(=O)c3ccc(Cl)s3)cc2s1	7	76*	80*	1.5
O=C(Nc1nc2c(s1)CCCC2)Oc1ccccc1	2	0	-14	1.5
O=S(=O)(c1cccc2nsnc12)N1CCc2ccccc21	-1	-8	-15	1
SMILES	JNK3 blocker	SF1 activator	RORA act	MT1-MMP txn act
CCOC(=O)N1CCN(C(c2ccc(F)cc2)c2sc3nc(C)nn3c2O)CC1 (stereo not drawn)	4	-6	-14	1.1
CN(CC(=O)Nc1cccc2ccccc12)c1ccc(S(=O)(=O)N2CCOCC2)cn1	nt	nt	nt	1.1
Cc1cc(NC(=O)COC(=O)[C@H](Cc2c[nH]c3ccccc23)NC(=O)c2ccc(F)cc2)no1	nt	nt	nt	1.4
Cc1nc2ccc(NC(=O)Cc3cccs3)cc2s1	-1	80*	53*	1.4
CCOC(=O)c1sc(-c2ccccc2)cc1N	5	52*	49*	1.5
c1cnc2c(OCc3nc4ccccc4[nH]3)cccc2c1	-10	65*	82*	1.2
CC(=O)Nc1ccc2oc(-c3cc(F)c(F)cc3Cl)nc2c1	-11	53*	52*	nt
Cn1ncc2c(Nc3ccc(-c4ccccc4)cc3)ncnc21	-5	60*	43	1.6
C=CCn1c(C)cc(C(=O)CSc2nnc(NCc3ccccc3)s2)c1C	-1	59*	32	1.3
CCOC(=O)Cc1csc(NC(=O)CCN2C(=O)c3ccccc3C2=O)n1	0	15	3	1.2
CCOC(=O)c1[nH]c2ccc(OC)cc2c1NC(C)=O	3	-14	7	1.1
Cc1nc2ccc(NC(=O)c3ccc(Cl)c(NC(=O)c4cccs4)c3)cc2s1	nt	nt	nt	1.3
COc1ccccc1OCc1nc2ccccc2[nH]1	6	53*	54*	1.1
CC(=O)Nc1ccc(NC(=O)Cn2cnc3c(cnn3C(C)(C)C)c2=O)cc1	3	-1	-8	1.2
COC(=O)c1c(C#N)c(N)nc2c1CCCC2	19*	-4	-5	1
COc1ccc(NC(=O)CSc2nnc(C3CC3)n2-c2ccccc2)cc1	nt	nt	nt	1
CCC1=C(OC(=O)N(CC)CC)N2C(=O)OC(=NCCOC)[C@]2(C)[C@H]2C1=CC[C@H]1C(=O)N(CC)C(=O)[C@H]12	nt	nt	nt	1.1
O=c1[nH]cnc2cc(-c3ccccc3)sc12	9	56*	18	1.4
Cc1csc(NC(=O)c2sc3nc(-c4cccs4)ccc3c2N)n1	4	50*	38	0.6
CC1CCN(c2ccc(NC(=O)c3cccnc3)cc2)CC1	-2	59*	48	1.4
O=C(COC(=O)c1ccc(Br)o1)Nc1ccc(S(=O)(=O)N2CCCC2)cc1	2	-5	-15	1.1
COc1ccc(C(=O)NCc2nc3ccccc3[nH]2)cc1OC	31*	-1	0	1
O=C(Nc1ccc2nccnc2c1)c1cnccn1	nt	8	17	1.4
CCc1c(C)nc2cc(-c3ccc(OC)cc3)[nH]n2c1=O	4	45	58*	1.5
c1ccc(CCCc2nc(-c3ccccn3)no2)cc1	2	57*	50*	1.1
SMILES	JNK3 blocker	SF1 activator	RORA act	MT1-MMP txn act
CC(C)CC(=O)Nc1cccc(C(=O)Nc2ccccc2C(=O)O)c1	nt	nt	nt	1.1
Cc1ccc(Cc2nc(-c3ccccn3)no2)cc1	nt	nt	nt	1.1
CCc1nnc(NC(=O)c2ccc(COc3ccccc3)o2)s1	1	0	12	1
COCCn1c(C)cc(C(=O)CSc2nc3ccccc3c(=O)[nH]2)c1C	-1	8	33	1.4
CCC(C)c1ccc2oc(-c3ccc(NC(=O)c4ncn[nH]4)cc3)nc2c1 (stereo not drawn)	-2	8	-9	1.2
CCOC(=O)N1CCC(NC(=O)Cn2ncc3ccccc32)CC1	-9	2	-6	1.2
Cc1c(C(=O)NCc2ccoc2)oc2ccc3c(c12)C(=O)CC(C)(C)O3	-3	73*	71*	1.8
CC(=O)c1c(C)nc(-c2ccc(Cl)cc2)nc1N=CN(C)C	1	76*	68*	1.7
C[C@@H](C(=O)Nc1ccc2ccccc2c1)[C@@H]1C[C@@]1(C)[C@@H](NC(=O)Oc1ccc(F)cc1)c1ccccc1	nt	nt	nt	1.2
O=c1sc(N2CCN(c3ccccc3F)CC2)nc2ccsc12	3	72*	60*	1.4
CCOC(=O)c1sc(NC(=O)c2ccc(Br)o2)cc1C	nt	69*	69*	1.5
O=C(c1ccc(Oc2ccccc2)cc1)c1nc2c(n1O)CCCC2	nt	nt	nt	0.9
COc1ccc(NCc2nnc(SCC(=O)c3ccc(OC)cc3)n2C)cc1	-19	4	10	1.2
O=C(Nc1ccc2oc(-c3ccccc3F)nc2c1)c1ccc2c(c1)OCCO2	-5	31	61*	nt
Cc1cc(C)c(S(=O)(=O)n2nc(C)c(Br)c2C)c(C)c1	6	7	-1	1.1
CCCC/C=C/C(NC(=O)C(C)(C)C)c1ccccc1 (stereo not drawn)	nt	nt	nt	1.2
